Among the data in ChEMBL document CHEMBL4145447, “4-arylamidobenzyl substituted 5-bromomethylene-2(5H)-furanones for chronic bacterial infection” (Eur J Med Chem, 2018) are inhibition and Activity values, retold here.

Active and inactive are the calls of the source. No cut-off for these calls is given here.

Experiment [1] concerns the target T1, Peroxisome proliferator-activated receptor gamma (Mus musculus) (UniProt P37238).
T1 sequence (whole entry): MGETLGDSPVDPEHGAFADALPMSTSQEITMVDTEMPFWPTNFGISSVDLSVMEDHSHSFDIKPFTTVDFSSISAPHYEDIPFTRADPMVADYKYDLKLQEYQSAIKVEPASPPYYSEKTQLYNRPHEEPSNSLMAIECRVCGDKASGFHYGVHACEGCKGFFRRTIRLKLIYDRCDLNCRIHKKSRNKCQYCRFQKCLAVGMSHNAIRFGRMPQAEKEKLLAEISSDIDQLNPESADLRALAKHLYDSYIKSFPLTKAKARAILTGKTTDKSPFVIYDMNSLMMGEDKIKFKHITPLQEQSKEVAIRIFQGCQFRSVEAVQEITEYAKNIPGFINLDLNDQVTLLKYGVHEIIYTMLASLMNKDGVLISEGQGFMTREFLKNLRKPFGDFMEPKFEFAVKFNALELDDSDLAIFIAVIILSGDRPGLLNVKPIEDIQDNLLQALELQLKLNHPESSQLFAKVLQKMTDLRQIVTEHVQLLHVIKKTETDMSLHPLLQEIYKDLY
In words: Agonist activity at PPARgamma in mouse RAW264.7 cells assessed as inhibition of LPS-induced ERk1/2 phosphorylation at Thr202/Tyr204 residues at 10 uM preincubated for 1 hr followed by LPS stimulation and measured after 4 hrs by Western blot analysis. It is filed as cell-based. In a few lines:
(§1)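 Western blot: RAW264.7 cells (2 × 10^6/well) pretreated 1 h with compound (10 µM), antagonist GW9662 (5 µM) where stated, then LPS 500 ng/mL for 4 h. Lysis on ice with PMSF, BCA-normalised protein on SDS gels, PVDF transfer, milk block, phospho- and total-protein primary antibodies, HRP secondary, ECL detection. Densitometry normalised to internal control; n = 3.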

Experiment [2] addresses T1, Peroxisome proliferator-activated receptor gamma (Mus musculus). In words: Agonist activity at PPARgamma in mouse RAW264.7 cells assessed as inhibition of LPS-induced MAPK p38 phosphorylation at Thr180/Tyr182 residues at 10 uM preincubated for 1 hr followed by LPS stimulation and measured after 4 hrs in presence of PPARgamma antagonist GW9662 by Western blot analysis. The class given is cell-based. In a few lines:
as §1

For experiment [3] the target is unchanged. In words: Agonist activity at PPARgamma in mouse RAW264.7 cells assessed as inhibition of LPS-induced MAPK p38 phosphorylation at Thr180/Tyr182 residues at 10 uM preincubated for 1 hr followed by LPS stimulation and measured after 4 hrs by Western blot analysis. The class given is cell-based. In short, it runs like this: as §1
For experiment [4], the system named is RAW264.7. In words: Anti-inflammatory activity in mouse RAW264.7 cells assessed as inhibition of LPS-induced TNF-alpha production by measuring TNF-alpha level at 10 uM preincubated for 2 hrs followed by LPS stimulation and measured after 12 hrs by ELISA (reference value: 21561.3 +/- 857 pg/ml). The class given is functional.
Experiment [5] has as its system RAW264.7. In words: Anti-inflammatory activity in mouse RAW264.7 cells assessed as inhibition of LPS-induced IL-6 production by measuring […] level at 10 uM preincubated for 2 hrs followed by LPS stimulation and measured after 6 hrs by ELISA (reference value: 94.6 +/- 5.9 pg/ml). The class given is functional.
The target of experiment [6] is T2, Anthranilate--CoA ligase (Pseudomonas aeruginosa (strain ATCC 15692 / DSM 22644 / CIP 104116 /JCM 14847 / LMG 12228 / 1C / PRS 101 / PAO1)) (UniProt Q9I4X3).
T2 sequence (whole entry): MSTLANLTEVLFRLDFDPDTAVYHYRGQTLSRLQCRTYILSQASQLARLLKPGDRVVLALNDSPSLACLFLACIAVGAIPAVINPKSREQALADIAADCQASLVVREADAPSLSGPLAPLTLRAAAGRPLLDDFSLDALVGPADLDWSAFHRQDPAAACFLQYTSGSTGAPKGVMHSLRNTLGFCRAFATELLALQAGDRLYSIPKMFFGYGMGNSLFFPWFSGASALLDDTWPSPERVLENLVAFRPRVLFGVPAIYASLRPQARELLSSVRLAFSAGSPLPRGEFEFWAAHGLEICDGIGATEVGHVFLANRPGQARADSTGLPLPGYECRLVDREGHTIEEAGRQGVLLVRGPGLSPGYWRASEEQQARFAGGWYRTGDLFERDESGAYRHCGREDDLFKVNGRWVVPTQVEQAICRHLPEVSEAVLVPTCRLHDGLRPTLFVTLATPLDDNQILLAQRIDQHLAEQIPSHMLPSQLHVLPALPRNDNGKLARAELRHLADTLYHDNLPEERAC
The experiment can be described thus: Inhibition of Pseudomonas aeruginosa PAO1 GFP-fused quorum sensing pqsA at 10 uM measured every 15 mins up to 12 hrs by GFP reporter gene assay relative to control. In short, it runs like this:
(§2)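 GFP reporter strains of P. aeruginosa PAO1 (lasB-, rhlA- or pqsA-promoter fused to unstable gfp(ASV)) grown overnight in LB at 37 °C, 200 rpm, 18 h, then diluted 1:100. Culture mixed 1:1 with compound diluted in LB from 10 mM DMSO stock (0.1% DMSO final). Fluorescence (ex 485/em 528 nm) read every 15 min at 37 °C for ≥12 h.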

The target in experiment [7] is Elastase (Pseudomonas aeruginosa (strain ATCC 15692 / PAO1 / 1C / PRS 101 / LMG12228)) (UniProt P14756). In words: Inhibition of Pseudomonas aeruginosa PAO1 GFP-fused quorum sensing lasB at 10 uM measured every 15 mins up to 12 hrs by GFP reporter gene assay relative to control. In short, it runs like this: as §2
Elastase (Pseudomonas aeruginosa (strain ATCC 15692 / PAO1 / 1C / PRS 101 / LMG12228)), sequence (P14756 198-498 limits assumed): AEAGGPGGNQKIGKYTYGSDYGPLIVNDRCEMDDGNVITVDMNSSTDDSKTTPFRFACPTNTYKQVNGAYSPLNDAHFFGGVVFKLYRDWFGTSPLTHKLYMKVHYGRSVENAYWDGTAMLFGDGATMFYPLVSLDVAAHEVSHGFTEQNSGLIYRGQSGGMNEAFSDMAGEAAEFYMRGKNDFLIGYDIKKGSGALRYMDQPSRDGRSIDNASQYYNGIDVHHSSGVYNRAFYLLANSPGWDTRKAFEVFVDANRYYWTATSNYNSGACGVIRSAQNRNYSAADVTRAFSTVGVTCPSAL
For experiment [8], the system named is RAW264.7. In words: Anti-inflammatory activity in mouse RAW264.7 cells assessed as inhibition of LPS-induced IL-6 production by measuring […] level at 10 uM preincubated for 2 hrs followed by LPS stimulation and measured after 12 hrs by ELISA (reference value: 175.2 +/- 10.2 pg/ml). It is filed as functional.
In experiment [9] the test system is RAW264.7. The experiment can be described thus: Anti-inflammatory activity in mouse RAW264.7 cells assessed as inhibition of LPS-induced IL-6 production by measuring IL-6 level at 10 uM preincubated for 2 hrs followed by LPS stimulation and measured after 24 hrs by ELISA (reference value: 407.6 +/- 16.7 pg/ml).
The target of experiment [10] is T1, Peroxisome proliferator-activated receptor gamma (Mus musculus). The experiment can be described thus: Agonist activity at PPARgamma in mouse RAW264.7 cells assessed as inhibition of LPS-induced NF-kB p65 phosphorylation at 10 uM preincubated for 1 hr followed by LPS stimulation and measured after 4 hrs by Western blot analysis. The class given is cell-based. In short, it runs like this:
as §1

Experiment [11] has the same target. The experiment can be described thus: Agonist activity at PPARgamma in mouse RAW264.7 cells assessed as inhibition of LPS-induced IkB-alpha phosphorylation at Ser32/36 residues at 10 uM preincubated for 1 hr followed by LPS stimulation and measured after 4 hrs in presence of PPARgamma antagonist GW9662 by Western blot analysis. It is filed as cell-based. In short, it runs like this: as §1

The subject of experiment [12] is Pseudomonas aeruginosa PAO1. In words: Inhibition of Pseudomonas aeruginosa PAO1 GFP-fused quorum sensing rhlA at 10 uM measured every 15 mins up to 12 hrs by GFP reporter gene assay relative to control. In a few lines: as §2

Consider `O=C(C=Cc1ccccc1)Nc1ccc(CC2=CC(=O)O/C2=C/Br)cc1`, for which the inhibition entry in experiment [1], in experiment [3] and in [10] was “Active” throughout. Moreover, the inhibition result in [2] and in experiment [11] was “inactive” each time. Moreover, the Activity with RAW264.7 [4] was 15037.3 pg/mL; in the experiment with RAW264.7 [5], 19.6 pg/mL; with RAW264.7 [8] it was 75.3 pg/mL; with RAW264.7 [9], 158.2 pg/mL. The values for the inhibition in experiment [6], in [7] and in experiment [12] were 23.1%, 11.8% and 12%, respectively.
In the case of `O=C(Cc1ccc(F)cc1)Nc1ccc(CC2=CC(=O)OC2=CBr)cc1`, the inhibition result in experiment [1], in [3] and in [10] was “Active” each time. Moreover, the inhibition result in [2] and in experiment [11] was “inactive” each time. Also, the Activity was found to be 13362.7 pg/mL with RAW264.7 [4], 17 pg/mL in the experiment on RAW264.7 [5], 66.3 pg/mL with RAW264.7 [8] and 145.2 pg/mL with RAW264.7 [9]. Besides, the inhibition turned out to be 50.3% in experiment [6], 15.2% in experiment [7] and 14.7% in experiment [12].
